Activity calls are given as the source filed them. The calls are words filed in the database; no cut-off is given here.
Each compound was assayed against T1, Delta-type opioid receptor (Homo sapiens, UniProt P41143) (assay: Agonist activity at human DOR expressed in HEK293 cell membrane assessed as inhibition of forskolin-induced cAMP accumulation by liquid scintillation counting relative to control).
Type: functional, cell membranes

T1 sequence (P41143 whole entry): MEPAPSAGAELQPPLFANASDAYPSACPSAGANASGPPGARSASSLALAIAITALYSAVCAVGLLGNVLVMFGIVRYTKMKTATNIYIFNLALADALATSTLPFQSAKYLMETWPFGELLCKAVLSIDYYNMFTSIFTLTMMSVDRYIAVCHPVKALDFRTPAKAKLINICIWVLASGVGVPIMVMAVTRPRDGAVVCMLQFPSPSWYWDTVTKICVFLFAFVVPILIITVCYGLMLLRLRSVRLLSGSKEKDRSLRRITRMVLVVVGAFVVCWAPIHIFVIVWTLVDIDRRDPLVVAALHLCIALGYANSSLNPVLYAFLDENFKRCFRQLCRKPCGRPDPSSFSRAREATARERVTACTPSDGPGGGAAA

SMILES | Emax [%]
Cc1cc(O)cc(C)c1C[C@H](N)C(=O)N[C@H](C)C(=O)N[C@H]1Cc2ccccc2CN(CC(N)=O)C1=O | 66
Cc1cc(O)cc(C)c1C[C@H](N)C(=O)N(C)[C@H](C)C(=O)N[C@H]1Cc2ccccc2CN(CC(N)=O)C1=O | 61

These compounds were tested against T2, Mu-type opioid receptor (Homo sapiens, UniProt P35372) (assay: Agonist activity at human MOR expressed in HEK293 cells assessed as stimulation of ERK1/2 phosphorylation at […] after 2 mins by Western blotting).
T2 sequence (P35372 whole entry): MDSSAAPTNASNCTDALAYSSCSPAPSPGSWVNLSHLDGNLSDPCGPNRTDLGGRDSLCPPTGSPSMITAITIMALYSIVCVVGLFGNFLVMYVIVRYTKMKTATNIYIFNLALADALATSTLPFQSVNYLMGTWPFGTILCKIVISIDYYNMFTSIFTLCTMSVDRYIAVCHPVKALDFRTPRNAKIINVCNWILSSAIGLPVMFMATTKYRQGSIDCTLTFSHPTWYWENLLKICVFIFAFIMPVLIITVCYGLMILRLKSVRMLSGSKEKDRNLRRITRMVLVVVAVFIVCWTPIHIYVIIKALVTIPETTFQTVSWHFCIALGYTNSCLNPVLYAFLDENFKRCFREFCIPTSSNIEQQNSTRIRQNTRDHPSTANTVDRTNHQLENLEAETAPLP
Type: functional, cell-based
Outline: (§1)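 HEK293 cells stably expressing the μ- or δ-opioid receptor, serum-starved 16 h, then exposed to ligand at 37 °C for the indicated times. Whole lysates run on 10% SDS-PAGE and immunoblotted for phospho-ERK1/2, with the blot reprobed for total ERK as loading control. Three independent experiments.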

SMILES | Activity
Cc1cc(O)cc(C)c1C[C@H](N)C(=O)N(C)[C@H](C)C(=O)N[C@H]1Cc2ccccc2CN(CC(N)=O)C1=O | Active

Each compound was assayed against T3, Opioid receptors; mu and delta (Mus musculus, UniProt P42866+P32300) (assay: Agonist activity at MOR/DOR in NMRI mouse frontal cortex assessed as reduction in spinal cord network activity by electrophysiology assay).
Type: functional, tissue-based
Outline: (§2)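 Primary neuronal networks from frontal cortex or spinal cord grown on microelectrode array neurochips for 4 weeks to 3 months. Accumulating concentrations from 1 fM to 100 μM (nine steps), each recorded for 1 h at 37 °C, pH 7.4. Spike rate and burst duration taken from the last 30 min stable phase in 60 s bins. EC50 obtained by logistic dose-response fitting.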

SMILES | EC50 [×10⁻¹⁵ M]
Cc1cc(O)cc(C)c1C[C@H](N)C(=O)N(C)[C@H](C)C(=O)N[C@H]1Cc2ccccc2CN(CC(N)=O)C1=O | 1.61

These compounds were tested against T2, Mu-type opioid receptor (assay: Agonist activity at human MOR expressed in HEK293 cells assessed as stimulation of ERK1/2 phosphorylation at 1 uM after 2 mins by Western blotting).
Type: functional, cell-based
Outline: as §1

SMILES | Activity
Cc1cc(O)cc(C)c1C[C@H](N)C(=O)N[C@H](C)C(=O)N[C@H]1Cc2ccccc2CN(CC(N)=O)C1=O | Active

Species on record: Rattus norvegicus
Experiment: Selectivity index, ratio of EC50 for rat brain DOR to EC50 for rat brain MOR by cAMP accumulation assay

SMILES | Ratio EC50
Cc1cc(O)cc(C)c1C[C@H](N)C(=O)N[C@H](C)C(=O)N[C@H]1Cc2ccccc2CN(CC(N)=O)C1=O | 2.04
Cc1cc(O)cc(C)c1C[C@H](N)C(=O)N(C)[C@H](C)C(=O)N[C@H]1Cc2ccccc2CN(CC(N)=O)C1=O | 9.2

Each compound was assayed against T1, Delta-type opioid receptor (assay: Agonist activity at human DOR expressed in HEK293 cells assessed as stimulation of ERK1/2 phosphorylation at 1 uM after 2 mins by Western blotting).
Type: functional, cell-based
Outline: as §1

SMILES | Activity
Cc1cc(O)cc(C)c1C[C@H](N)C(=O)N[C@H](C)C(=O)N[C@H]1Cc2ccccc2CN(CC(N)=O)C1=O | Active
Cc1cc(O)cc(C)c1C[C@H](N)C(=O)N(C)[C@H](C)C(=O)N[C@H]1Cc2ccccc2CN(CC(N)=O)C1=O | Active

The compounds below were run against T1, Delta-type opioid receptor (assay: Agonist activity at human DOR expressed in HEK293 cell membrane assessed as inhibition of forskolin-induced cAMP accumulation by liquid scintillation counting).
Type: functional, cell membranes
Outline: (§3)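 HEK293 cells stably expressing the μ- or δ-opioid receptor, prelabelled for 24 h with [3H]adenine. Cells treated with ligand (10 fM to 10 μM or 1 pM to 10 μM) plus 50 μM forskolin for 30 min at 37 °C. Read-out is [3H]cAMP over total [3H]adenine nucleotides by scintillation counting, given as percent of forskolin-stimulated accumulation.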

SMILES | EC50 [nM]
Cc1cc(O)cc(C)c1C[C@H](N)C(=O)N[C@H](C)C(=O)N[C@H]1Cc2ccccc2CN(CC(N)=O)C1=O | 0.17
Cc1cc(O)cc(C)c1C[C@H](N)C(=O)N(C)[C@H](C)C(=O)N[C@H]1Cc2ccccc2CN(CC(N)=O)C1=O | 0.016

The compounds below were run against T1, Delta-type opioid receptor (assay: Displacement of [3H]diprenorphine from human DOR expressed in HEK293 cell membrane by liquid scintillation counting).
Type: cell membranes
Outline: (§4)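 Membranes (20 μg) from HEK293 cells stably expressing μ- or δ-OR incubated with [3H]diprenorphine (3.75 nM) for 45 min at 30 °C in 50 mM Tris-HCl pH 7.5, 100 mM NaCl, 10 mM MgCl2. Nonspecific binding defined with 10 μM naloxone. Bound ligand collected by GF/C filtration and counted by liquid scintillation.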

SMILES | Ki [µM]
Cc1cc(O)cc(C)c1C[C@H](N)C(=O)N[C@H](C)C(=O)N[C@H]1Cc2ccccc2CN(CC(N)=O)C1=O | 0.018
Cc1cc(O)cc(C)c1C[C@H](N)C(=O)N(C)[C@H](C)C(=O)N[C@H]1Cc2ccccc2CN(CC(N)=O)C1=O | 0.005

What follows are compounds tested against T2, Mu-type opioid receptor (assay: Agonist activity at human MOR expressed in HEK293 cell membrane assessed as inhibition of forskolin-induced cAMP accumulation by liquid scintillation counting).
Type: functional, cell membranes
Outline: as §3

SMILES | EC50 [nM]
Cc1cc(O)cc(C)c1C[C@H](N)C(=O)N[C@H](C)C(=O)N[C@H]1Cc2ccccc2CN(CC(N)=O)C1=O | 0.0832
Cc1cc(O)cc(C)c1C[C@H](N)C(=O)N(C)[C@H](C)C(=O)N[C@H]1Cc2ccccc2CN(CC(N)=O)C1=O | 0.00174

Each compound was assayed against T2, Mu-type opioid receptor (assay: Displacement of [3H]diprenorphine from human MOR expressed in HEK293 cell membrane by liquid scintillation counting).
Type: cell membranes
Outline: as §4

SMILES | Ki [µM]
Cc1cc(O)cc(C)c1C[C@H](N)C(=O)N[C@H](C)C(=O)N[C@H]1Cc2ccccc2CN(CC(N)=O)C1=O | 0.17
Cc1cc(O)cc(C)c1C[C@H](N)C(=O)N(C)[C@H](C)C(=O)N[C@H]1Cc2ccccc2CN(CC(N)=O)C1=O | 0.0148

Species on record: Homo sapiens
Experiment: Selectivity index, ratio of Ki for human DOR to Ki for human MOR by radioligand displacement assay
Outline: as §4

SMILES | Ratio Ki
Cc1cc(O)cc(C)c1C[C@H](N)C(=O)N[C@H](C)C(=O)N[C@H]1Cc2ccccc2CN(CC(N)=O)C1=O | 0.106
Cc1cc(O)cc(C)c1C[C@H](N)C(=O)N(C)[C@H](C)C(=O)N[C@H]1Cc2ccccc2CN(CC(N)=O)C1=O | 0.34

Each compound was assayed against Opioid receptors; mu and delta (Mus musculus) (UniProt P42866+P32300) (assay: Agonist activity at MOR/DOR in NMRI mouse frontal cortex or spinal cord networks assessed as reduction in spinal cord network activity by electrophysiology assay relative to gabapentin).
Sequence of Opioid receptors; mu and delta (Mus musculus) (P32300 whole entry, looked up): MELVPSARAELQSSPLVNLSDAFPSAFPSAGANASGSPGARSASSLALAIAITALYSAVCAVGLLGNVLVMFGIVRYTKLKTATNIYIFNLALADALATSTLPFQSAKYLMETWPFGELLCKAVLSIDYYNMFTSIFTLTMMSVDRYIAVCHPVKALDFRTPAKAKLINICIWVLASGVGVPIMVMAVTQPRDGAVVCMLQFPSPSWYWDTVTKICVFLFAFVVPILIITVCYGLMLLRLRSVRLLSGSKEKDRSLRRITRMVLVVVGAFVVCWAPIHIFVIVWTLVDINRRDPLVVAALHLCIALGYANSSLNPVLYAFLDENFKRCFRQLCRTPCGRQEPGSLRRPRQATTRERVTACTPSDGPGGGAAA
Sequence of Opioid receptors; mu and delta (Mus musculus) (P42866 whole entry, looked up): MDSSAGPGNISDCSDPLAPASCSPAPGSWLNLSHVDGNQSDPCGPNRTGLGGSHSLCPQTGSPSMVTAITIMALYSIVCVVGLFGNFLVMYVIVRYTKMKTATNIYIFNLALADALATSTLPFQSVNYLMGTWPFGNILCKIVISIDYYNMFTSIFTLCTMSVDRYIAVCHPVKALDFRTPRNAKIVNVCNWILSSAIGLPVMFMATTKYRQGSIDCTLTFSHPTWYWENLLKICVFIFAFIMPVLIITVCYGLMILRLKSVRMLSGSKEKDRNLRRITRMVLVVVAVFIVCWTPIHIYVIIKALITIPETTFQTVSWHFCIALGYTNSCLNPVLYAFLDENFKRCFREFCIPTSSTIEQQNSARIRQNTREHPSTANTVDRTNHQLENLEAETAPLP
Type: functional, tissue-based
Set-up: scale not given: the % may be the effect or the level left

SMILES | Activity [%]
Cc1cc(O)cc(C)c1C[C@H](N)C(=O)N(C)[C@H](C)C(=O)N[C@H]1Cc2ccccc2CN(CC(N)=O)C1=O | 21

Each compound was assayed against T2, Mu-type opioid receptor (assay: Agonist activity at human MOR expressed in HEK293 cell membrane assessed as inhibition of forskolin-induced cAMP accumulation by liquid scintillation counting relative to control).
Type: functional, cell membranes

SMILES | Emax [%]
Cc1cc(O)cc(C)c1C[C@H](N)C(=O)N[C@H](C)C(=O)N[C@H]1Cc2ccccc2CN(CC(N)=O)C1=O | 78
Cc1cc(O)cc(C)c1C[C@H](N)C(=O)N(C)[C@H](C)C(=O)N[C@H]1Cc2ccccc2CN(CC(N)=O)C1=O | 72

Each compound was assayed against Kappa-type opioid receptor (Homo sapiens, UniProt P41145) (assay: Displacement of [3H]diprenorphine from human KOR expressed in HEK293 cell membrane by liquid scintillation counting).
Sequence of Kappa-type opioid receptor (P41145 whole entry): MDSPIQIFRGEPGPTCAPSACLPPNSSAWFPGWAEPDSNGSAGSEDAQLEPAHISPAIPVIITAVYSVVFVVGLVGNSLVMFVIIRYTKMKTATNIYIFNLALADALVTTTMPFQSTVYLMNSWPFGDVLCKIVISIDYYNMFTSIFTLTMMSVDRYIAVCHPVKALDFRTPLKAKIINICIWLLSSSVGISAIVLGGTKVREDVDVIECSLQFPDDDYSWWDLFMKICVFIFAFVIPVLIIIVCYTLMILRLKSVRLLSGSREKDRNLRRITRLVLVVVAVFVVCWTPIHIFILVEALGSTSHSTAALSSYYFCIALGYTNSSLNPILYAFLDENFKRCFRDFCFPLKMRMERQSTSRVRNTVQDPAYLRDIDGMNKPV
Type: cell membranes

SMILES | Ki [µM]
Cc1cc(O)cc(C)c1C[C@H](N)C(=O)N[C@H](C)C(=O)N[C@H]1Cc2ccccc2CN(CC(N)=O)C1=O | > 1000
Cc1cc(O)cc(C)c1C[C@H](N)C(=O)N(C)[C@H](C)C(=O)N[C@H]1Cc2ccccc2CN(CC(N)=O)C1=O | > 1000

Each compound was assayed against Delta-type opioid receptor (Rattus norvegicus, UniProt P33533) (assay: Displacement of [3H]deltorphin2 from DOR in rat brain homogenates by liquid scintillation counting).
Sequence of Delta-type opioid receptor (Rattus norvegicus, UniProt P33533) (P33533 whole entry): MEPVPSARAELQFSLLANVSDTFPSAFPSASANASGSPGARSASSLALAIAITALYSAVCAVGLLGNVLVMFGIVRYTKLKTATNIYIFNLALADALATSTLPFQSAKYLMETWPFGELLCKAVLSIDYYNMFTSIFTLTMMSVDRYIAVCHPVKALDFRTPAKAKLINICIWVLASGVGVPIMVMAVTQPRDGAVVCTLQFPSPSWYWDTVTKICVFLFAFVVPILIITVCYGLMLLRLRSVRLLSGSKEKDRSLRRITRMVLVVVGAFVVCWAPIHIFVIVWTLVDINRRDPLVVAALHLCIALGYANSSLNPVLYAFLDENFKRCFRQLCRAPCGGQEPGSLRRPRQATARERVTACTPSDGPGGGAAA
Type: tissue-based

SMILES | IC50 [µM]
Cc1cc(O)cc(C)c1C[C@H](N)C(=O)N(C)[C@H](C)C(=O)N[C@H]1Cc2ccccc2CN(CC(N)=O)C1=O | 0.00095

Each compound was assayed against T3, Opioid receptors; mu and delta (assay: Agonist activity at MOR/DOR in NMRI mouse spinal cord assessed as reduction in spinal cord network activity by electrophysiology assay).
Type: functional
Outline: as §2

SMILES | EC50 [µM]
Cc1cc(O)cc(C)c1C[C@H](N)C(=O)N(C)[C@H](C)C(=O)N[C@H]1Cc2ccccc2CN(CC(N)=O)C1=O | 0.0013

Each compound was assayed against Mu-type opioid receptor (Rattus norvegicus, UniProt P33535) (assay: Displacement of [3H]naloxone from MOR in rat brain homogenates by liquid scintillation counting).
Sequence of Mu-type opioid receptor (Rattus norvegicus, UniProt P33535) (P33535 whole entry): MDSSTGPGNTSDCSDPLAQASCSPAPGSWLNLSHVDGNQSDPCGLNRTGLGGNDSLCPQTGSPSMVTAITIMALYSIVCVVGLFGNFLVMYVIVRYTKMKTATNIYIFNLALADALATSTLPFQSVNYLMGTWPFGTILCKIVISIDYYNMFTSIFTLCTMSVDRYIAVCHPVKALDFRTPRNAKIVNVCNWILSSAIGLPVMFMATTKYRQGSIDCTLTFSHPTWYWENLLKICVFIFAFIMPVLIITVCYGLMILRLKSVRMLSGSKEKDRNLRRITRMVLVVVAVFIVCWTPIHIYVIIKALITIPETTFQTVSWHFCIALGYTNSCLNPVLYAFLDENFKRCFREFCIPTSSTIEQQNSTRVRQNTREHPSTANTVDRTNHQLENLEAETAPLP
Type: tissue-based

SMILES | IC50 [µM]
Cc1cc(O)cc(C)c1C[C@H](N)C(=O)N(C)[C@H](C)C(=O)N[C@H]1Cc2ccccc2CN(CC(N)=O)C1=O | 0.00095

From ChEMBL document CHEMBL2150869, “Superpotent [Dmt¹] dermorphin tetrapeptides containing the 4-aminotetrahydro-2-benzazepin-3-one scaffold with mixed μ/δ opioid receptor agonistic properties” (J Med Chem, 2011)
